16 compounds from ChEMBL document CHEMBL2057067, “Synthesis of phenserine analogues and evaluation of their cholinesterase inhibitory activities” (Bioorg Med Chem, 2012) can be followed below.

As usually defined, the IC50 is the point on the concentration scale where inhibition reaches its midpoint. The low end stands for higher potency, the high end for lower potency.

Assay [1] concerns the target T1, Acetylcholinesterase (Rattus norvegicus) (UniProt P37136).
T1 sequence (whole entry): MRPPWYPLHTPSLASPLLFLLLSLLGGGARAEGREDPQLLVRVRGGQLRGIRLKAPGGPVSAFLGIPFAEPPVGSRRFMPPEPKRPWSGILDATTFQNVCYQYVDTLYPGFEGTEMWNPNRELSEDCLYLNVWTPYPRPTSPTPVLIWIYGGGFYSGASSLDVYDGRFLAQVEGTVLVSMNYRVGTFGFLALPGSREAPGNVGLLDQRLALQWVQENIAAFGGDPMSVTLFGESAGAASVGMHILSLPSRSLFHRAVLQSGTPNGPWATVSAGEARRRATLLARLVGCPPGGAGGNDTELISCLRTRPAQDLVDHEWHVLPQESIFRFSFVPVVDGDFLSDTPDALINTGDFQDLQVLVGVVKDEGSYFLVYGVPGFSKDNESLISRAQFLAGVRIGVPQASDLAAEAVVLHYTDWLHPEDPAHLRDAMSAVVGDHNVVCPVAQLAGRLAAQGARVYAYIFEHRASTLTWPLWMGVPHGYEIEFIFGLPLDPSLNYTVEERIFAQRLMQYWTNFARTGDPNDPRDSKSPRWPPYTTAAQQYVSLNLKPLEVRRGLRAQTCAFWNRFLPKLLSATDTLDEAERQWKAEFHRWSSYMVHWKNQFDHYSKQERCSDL
Briefly: (§1) Inhibition of AChE in Wistar rat brain homogenate using acetylthiocholine iodide as substrate after 0.5 hrs by Ellman's method. The assay is classed as tissue-based. The gist of the method:
(§2)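 Male Wistar ST rats (8–10 weeks old). Inhibitor is preincubated with homogenate (3:10 v/v) for 0.5 h at 37 °C. Ellman assay in 0.1 M phosphate with DTNB (10 mM stock) and acetylthiocholine (75 mM stock). A412 is recorded for 2 min at 25 °C, and the last-minute change gives activity. Four dose-response curves.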
(DTNB colorimetry detects thiols as they appear.)

A further assay has as its target T2, Acetylcholinesterase (Rattus norvegicus, UniProt P37136).
T2 sequence (P37136 whole entry): T1 sequence (whole entry)
Described as §1. Format: tissue-based. Summed up: as §2

The target in assay [2] is Butyrylcholinesterase (Rattus norvegicus) (UniProt Q9JKC1). Briefly: (§3) Inhibition of BuChE in Wistar rat plasma using acetylthiocholine iodide as substrate after 0.5 hrs by Ellman's method.
In another assay the target is Butyrylcholinesterase (Rattus norvegicus, UniProt Q9JKC1). Described as §3.
The species named for the next assay is Rattus norvegicus. Nature of the assay: Selectivity ratio of IC50 for BuChE in Wistar rat plasma to IC50 for AChE in Wistar rat brain homogenate. Format: tissue-based.

Chain of Butyrylcholinesterase (Q9JKC1 whole entry): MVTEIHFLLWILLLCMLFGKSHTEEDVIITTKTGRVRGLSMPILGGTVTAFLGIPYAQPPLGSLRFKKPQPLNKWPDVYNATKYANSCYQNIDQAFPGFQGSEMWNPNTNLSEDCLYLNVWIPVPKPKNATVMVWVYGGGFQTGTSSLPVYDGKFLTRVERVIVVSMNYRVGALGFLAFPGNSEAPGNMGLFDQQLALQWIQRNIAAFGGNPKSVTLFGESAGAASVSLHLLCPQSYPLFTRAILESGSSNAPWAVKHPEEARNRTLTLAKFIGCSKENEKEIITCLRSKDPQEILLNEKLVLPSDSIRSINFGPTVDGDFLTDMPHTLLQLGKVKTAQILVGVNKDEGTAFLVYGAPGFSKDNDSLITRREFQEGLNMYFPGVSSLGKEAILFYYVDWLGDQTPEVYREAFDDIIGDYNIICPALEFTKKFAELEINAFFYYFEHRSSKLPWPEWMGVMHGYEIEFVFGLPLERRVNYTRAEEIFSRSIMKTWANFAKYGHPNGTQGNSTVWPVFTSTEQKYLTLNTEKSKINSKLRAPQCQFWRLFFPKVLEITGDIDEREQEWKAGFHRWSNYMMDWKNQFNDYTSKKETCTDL
Chain of Butyrylcholinesterase (Rattus norvegicus) (Q9JKC1 as listed by the source): as the sequence (Q9JKC1 whole entry) above

Turning to `C=CC[C@]12CCN(C)[C@@H]1N(C)c1ccc(OC(=O)Nc3ccccc3)cc12`, the inhibition entry in assay [1] and in assay [2] was “Dose-dependent effect” in each case. Moreover, the IC50 at Acetylcholinesterase was 1.26 µM; on Butyrylcholinesterase, over 100 µM. The Ratio IC50 in the assay filed under Rattus norvegicus was over 79.

Turning to `C=C[C@@]12CCN(C)[C@@H]1N(C)c1ccc(OC(=O)Nc3ccccc3)cc12`, the inhibition result in assay [1] and in assay [2] was “Dose-dependent effect” throughout. For the same compound, the figures for the IC50 against Acetylcholinesterase and at Butyrylcholinesterase were 0.644 µM and 41.9 µM, respectively. The Ratio IC50 in the assay listed under Rattus norvegicus was 65.

In the case of `CC[C@]12CCN(C)[C@@H]1N(C)c1ccc(OC(=O)Nc3ccccc3)cc12`, the inhibition result in assay [1] and in assay [2] was “Dose-dependent effect” throughout. Besides, the IC50 stood at 0.373 µM against Acetylcholinesterase and 36.2 µM on Butyrylcholinesterase. Besides, the Ratio IC50 in the assay filed under Rattus norvegicus came out at 97.

As for `CCC(C)(C)[C@@]12CCN(C)[C@@H]1N(C)c1ccc(OC(=O)Nc3ccccc3)cc12`, the inhibition entry in assay [1] and in assay [2] was “Dose-dependent effect” each time. In addition, the half-maximal inhibitory concentration (IC50) is 9.5 µM against Acetylcholinesterase and over 100 µM at Butyrylcholinesterase. Also, the Ratio IC50 in the assay listed under Rattus norvegicus is over 11.

In the case of `CN1CC[C@@]2(C)c3cc(OC(=O)Nc4ccccc4)ccc3N(C)C12` (stereo partly specified), the inhibition result in assay [1] and in assay [2] was “Dose-dependent effect” in each case. The results for the IC50 against Acetylcholinesterase and at Butyrylcholinesterase were 0.0283 µM and 30 µM, respectively. Also, in the assay listed under Rattus norvegicus, the Ratio IC50 worked out at 1100.

For `C=CCC12CCN(C)C1N(C)c1ccc(OC(=O)Nc3ccccc3)cc12` (racemic), the inhibition entry in assay [1] and in assay [2] was “Dose-dependent effect” in each case. In addition, the IC50 against Acetylcholinesterase was 3.77 µM; on Butyrylcholinesterase, over 100 µM. For the same compound, in the assay listed under Rattus norvegicus, the Ratio IC50 was over 27.

In the case of `C=CCC12CCN(C)C1N(C)c1ccc(OC(=O)Nc3ccc(C(C)C)cc3)cc12` (racemic), the inhibition result in assay [1] and in assay [2] was “Dose-dependent effect” throughout. For the same compound, the IC50 at Acetylcholinesterase and on Butyrylcholinesterase was over 10 µM in each case.

Regarding `C=CCC12CCN(C)C1N(C)c1ccc(OC(=O)Nc3ccc(Br)cc3)cc12` (racemic), the inhibition entry in assay [1] and in assay [2] was “Dose-dependent effect” in each case. The IC50 at Acetylcholinesterase and at Butyrylcholinesterase was over 10 µM each time.

For `C=CCC12CCN(C)C1N(C)c1ccc(OC(=O)Nc3ccc(F)cc3)cc12` (racemic), the inhibition result in assay [1] and in assay [2] was “Dose-dependent effect” throughout. The IC50 against Acetylcholinesterase was 4.36 µM; against Butyrylcholinesterase, over 100 µM. Moreover, in the assay filed under Rattus norvegicus, the Ratio IC50 is over 23.

Take `C=CCC12CCN(C)C1N(C)c1ccc(OC(=O)Nc3ccccc3F)cc12` (racemic): the inhibition result in assay [1] and in assay [2] was “Dose-dependent effect” in each case. The IC50 stood at 3.55 µM at Acetylcholinesterase and 87.3 µM against Butyrylcholinesterase. Further, the Ratio IC50 in the assay filed under Rattus norvegicus was 25.

In the case of `CCCC12CCN(C)C1N(C)c1ccc(OC(=O)Nc3ccccc3)cc12` (racemic), the inhibition result in assay [1] and in assay [2] was “Dose-dependent effect” throughout. The IC50 is 3.66 µM on Acetylcholinesterase and over 100 µM against Butyrylcholinesterase. Besides, the Ratio IC50 in the assay listed under Rattus norvegicus is over 27.

`C=CC12CCN(C)C1N(C)c1ccc(OC(=O)Nc3ccccc3)cc12` (racemic): the inhibition entry in assay [1] and in assay [2] was “Dose-dependent effect” each time. Further, the IC50 on Acetylcholinesterase was 0.749 µM; at Butyrylcholinesterase, over 30 µM. Moreover, the Ratio IC50 in the assay listed under Rattus norvegicus is over 40.

For `CCC12CCN(C)C1N(C)c1ccc(OC(=O)Nc3ccccc3)cc12` (racemic), the inhibition entry in assay [1] and in assay [2] was “Dose-dependent effect” throughout. For the same compound, the IC50 against Acetylcholinesterase stood at 0.397 µM; against Butyrylcholinesterase it was 30 µM. Besides, the Ratio IC50 in the assay filed under Rattus norvegicus stood at 76.

For `CCC(C)(C)C12CCN(C)C1N(C)c1ccc(OC(=O)Nc3ccccc3)cc12` (racemic), the inhibition result in assay [1] and in assay [2] was “Dose-dependent effect” throughout. Further, the IC50 against Acetylcholinesterase was 18.4 µM; against Butyrylcholinesterase it was over 100 µM. For the same compound, the Ratio IC50 in the assay listed under Rattus norvegicus was over 5.4.

In the case of `C=CCC12CC(=O)N(C)C1N(C)c1ccc(OC(=O)Nc3ccccc3)cc12` (racemic), the inhibition entry in assay [1] and in assay [2] was “Dose-dependent effect” throughout. Also, the values for the IC50 against Acetylcholinesterase and on Butyrylcholinesterase were 4.73 µM and 65.3 µM, respectively. The Ratio IC50 in the assay filed under Rattus norvegicus came out at 14.

In the case of `CNC(=O)Oc1ccc2c(c1)[C@]1(C)CCN(C)[C@@H]1N2C` [PHYSOSTIGMINE], the inhibition entry in assay [1] and in assay [2] was “Dose-dependent effect” each time. On Butyrylcholinesterase, this compound had an IC50 of 0.0584 µM.
